Data as given in article PMC4353613 (Structure (London, England : 1993), 2014).

Tests used:
C3aR1 receptor = experiment: Photoaffinity cross-linking of modified TLQP-21 peptide; type: binding, mouse; details: membranes from 3T3 cells, UV 365 nm 30 min; Figure 1B
human C3aR1 = biological target: T1, human C3aR1 (Homo sapiens, UniProt Q16581); experiment: β-arrestin recruitment assay in HTLA cells transfected with the C3aR1 receptor; type: cell-based; details: for EC50 times lower than that of C3a: human C3aR1, relative to C3a
T1 sequence (Q16581 1-482): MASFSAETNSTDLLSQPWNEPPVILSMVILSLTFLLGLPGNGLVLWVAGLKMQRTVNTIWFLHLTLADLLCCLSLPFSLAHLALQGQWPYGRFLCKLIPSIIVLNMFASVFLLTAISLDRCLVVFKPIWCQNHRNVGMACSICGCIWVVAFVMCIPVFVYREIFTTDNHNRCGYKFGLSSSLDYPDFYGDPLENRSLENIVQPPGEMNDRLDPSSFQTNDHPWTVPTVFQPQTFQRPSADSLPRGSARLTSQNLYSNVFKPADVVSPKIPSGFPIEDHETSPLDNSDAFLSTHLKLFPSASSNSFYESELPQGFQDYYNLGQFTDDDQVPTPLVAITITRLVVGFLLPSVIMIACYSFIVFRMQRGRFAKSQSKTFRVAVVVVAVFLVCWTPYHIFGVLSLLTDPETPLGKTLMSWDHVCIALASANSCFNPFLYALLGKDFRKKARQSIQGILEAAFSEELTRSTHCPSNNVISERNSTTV

rat stomach fundus = experiment: Gastric contraction assay; details: for biological activity in fundus strip contraction: concentrations up to 10μM
3T3L1 adipocytes = experiment: Lipolysis assay in 3T3L1 adipocytes; type: cell-based, mouse; details: with isoproterenol, 3 hours incubation at 37°C
Outline: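 Adipocytes at day 8 of differentiation in 6-well plates. Starved 3 h in KRH with 1% BSA, then exposed to test compound with or without agonists/antagonists in KRH with 4% BSA. Media collected and heated at 60°C for 20 min to stop enzyme activity. Cells kept for protein content, or trypsinised for diameter and viability. At least three independent replicates.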

AMPK phosphorylation = experiment: AMPK phosphorylation, western blotting in 3T3L1 adipocytes; type: cell-based, mouse; details: anti-Phospho-AMPK(Thr172) western blot
Outline: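 3T3-L1 cells from ATCC, differentiated to adipocytes with fetal bovine serum, dexamethasone, methylisobutylxanthine and insulin. Extracts (about 5×10^5 cells) taken up in SDS reducing sample buffer and run on NuPAGE. Primary antibody overnight at 4°C; tubulin as loading probe; peroxidase-coupled donkey secondaries. Semi-quantitative densitometry; ANOVA with Tukey post hoc tests.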

N=C(N)NCCC[C@H](NC(=O)COCC(c1ccccc1)c1ccccc1)C(=O)O [SB290157]
cross-linking efficiency of modified TLQP-21 peptide in presence of antagonist (C3aR1 receptor): substantial reduction

CC(C)C[C@H](NC(=O)[C@@H](N)[C@@H](C)O)C(=O)N[C@@H](CCC(N)=O)C(=O)N1CCC[C@H]1C(=O)N1CCC[C@H]1C(=O)N[C@@H](C)C(=O)N[C@@H](CO)C(=O)N[C@@H](CO)C(=O)N[C@@H](CCCNC(=N)N)C(=O)N[C@@H](CCCNC(=N)N)C(=O)N[C@@H](CCCNC(=N)N)C(=O)N[C@@H](Cc1c[nH]cn1)C(=O)N[C@@H](Cc1ccccc1)C(=O)N[C@@H](Cc1c[nH]cn1)C(=O)N[C@@H](Cc1c[nH]cn1)C(=O)N[C@@H](C)C(=O)N[C@@H](CC(C)C)C(=O)N1CCC[C@H]1C(=O)N1CCC[C@H]1C(=O)N[C@@H](C)C(=O)N[C@@H](CCCNC(=N)N)C(=O)O [TLQP-21]
EC50 times lower than that of C3a (human C3aR1): approximately 3 times

CC(C)C[C@H](NC(=O)[C@H](C)NC(=O)[C@H](CO)NC(=O)[C@@H]1CCCN1C(=O)[C@@H]1CCCN1C(=O)[C@H](CCC(N)=O)NC(=O)[C@H](CC(C)C)NC(=O)[C@@H](N)[C@@H](C)O)C(=O)N[C@@H](CCCNC(=N)N)C(=O)N[C@@H](CCCNC(=N)N)C(=O)N[C@@H](CCCNC(=N)N)C(=O)N[C@@H](Cc1c[nH]cn1)C(=O)N[C@@H](Cc1ccc(O)cc1)C(=O)N[C@@H](Cc1c[nH]cn1)C(=O)N[C@@H](Cc1c[nH]cn1)C(=O)N[C@@H](C)C(=O)N[C@@H](CC(C)C)C(=O)N1CCC[C@H]1C(=O)N1CCC[C@H]1C(=O)N[C@@H](CO)C(=O)N[C@@H](CCCNC(=N)N)C(=O)O [human TLQP-21]
EC50 times lower than that of C3a (human C3aR1): approximately 22 times

C3a: human C3a peptide, first ligand identified for the C3aR1 [reference compound]
EC50 (human C3aR1; HTLA cells transfected with human C3aR1, Figure 1C): 3000 nM

HFHHALPPAR [HFHH-10]
biological activity (response) in fundus strip contraction (rat stomach fundus; 3μM, compared to mouse TLQP-21): ~ 3% | biological activity (response) in fundus strip contraction (rat stomach fundus; 6μM): 62% | biological activity (response) in fundus strip contraction (rat stomach fundus; 10μM): 75%

TLQPPASSRRR [TLQP-11]
biological activity in fundus strip contraction (rat stomach fundus): zero response

TLQPPASSRRRHFHHALAPAR [P18A]
biological activity (response) in fundus strip contraction (rat stomach fundus; 3μM, compared to mouse TLQP-21): ~ 65%

TLQPPASSRRRHFHHALPAAR [P19A]
biological activity (response) in fundus strip contraction (rat stomach fundus; 3μM, compared to mouse TLQP-21): 19% | biological activity (response) in fundus strip contraction (rat stomach fundus; 6μM): 35%

TLQPPASSRRRHFHHALPPAA [R21A]
biological activity in fundus strip contraction (rat stomach fundus): complete loss of activity | block of the activity of a subsequent infusion of TLQP-21 (C3aR1 antagonism) (rat stomach fundus; fundus strips, mutant given before TLQP-21): does not block | potentiation of isoproterenol-induced lipolysis (3T3L1 adipocytes): does not potentiate | potentiation of AMPK phosphorylation (AMPK phosphorylation): does not potentiate
